Experimental data published in ChEMBL document CHEMBL4219167, “Disulfiram-based disulfides as narrow-spectrum antibacterial agents” (Bioorg Med Chem Lett, 2018).
In brackets after ≈: the same amount, converted by molar mass.

Experiments:
Citrobacter freundii = assay: Antibacterial activity against Citrobacter freundii 4_7_47CFAA after 20 hrs by broth microdilution assay; format: functional
In short: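 Brucella broth, 37°C, 5% CO2. Inoculum is 0.5 McFarland diluted 1:100, with serial drug dilutions from DMSO stocks (1 mM or 1 mg/mL) and control antibiotics in water.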

[1] = Selectivity index, ratio of IC50 for cytotoxicity against human HepG2 cells to MIC for antibacterial activity against vancomycin-resistant Staphylococcus aureus HIP14300; format: toxicity, cell-based; details: read-out: Selectivity Index
[2] = test system: Staphylococcus epidermidis; assay: Antibacterial activity against vancomycin-intermediate resistant Staphylococcus epidermidis NRS6 after 20 hrs by broth microdilution assay; format: functional; details: NRS6, 20 h
[3] = test system: Staphylococcus epidermidis; assay: Synergistic antibacterial activity against vancomycin-intermediate resistant Staphylococcus epidermidis NRS53 assessed as vancomycin MIC after 20 hrs by checkerboard microdilution assay; format: functional; details: NRS53, 20 h
Yersinia enterocolitica = assay: Antibacterial activity against Yersinia enterocolitica WA-314 after 20 hrs by broth microdilution assay; format: functional; details: WA-314, 20 h
In short: (§1)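 Yersinia cultured in tryptic soy broth at 28°C. A 0.5 McFarland suspension diluted 1:100 receives serial dilutions of agents from 1 mM or 1 mg/mL DMSO stocks; control antibiotics are in water.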

Burkholderia multivorans = assay: Antibacterial activity against Burkholderia multivorans CF2 after 20 hrs by broth microdilution assay; format: functional; details: CF2, 20 h
In short: (§2)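 Medium is tryptic soy broth, 37°C. Overnight culture is adjusted to 0.5 McFarland, diluted 1:100 and exposed to serial dilutions (test agents from 1 mM or 1 mg/mL DMSO stocks; control antibiotics in water). Incubation lasts 20 h. MIC is the lowest concentration with no visible growth.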

Staphylococcus aureus [4] = assay: Synergistic antibacterial activity against methicillin-resistant Staphylococcus aureus COL in presence of vancomycin after 20 hrs by checkerboard microdilution assay; format: functional
Klebsiella pneumoniae = assay: Antibacterial activity against Klebsiella pneumoniae 700603 after 20 hrs by broth microdilution assay; format: functional; details: Klebsiella pneumoniae, 700603, 20 h; in short: as §2
[5] = rat, microsomes, 1 h
Escherichia coli = assay: Antibacterial activity against Escherichia coli DC10B after 20 hrs by broth microdilution assay; format: functional; in short: as §2
Streptococcus agalactiae = assay: Antibacterial activity against Streptococcus agalactiae SGBS005 after 20 hrs by broth microdilution assay; format: functional; details: SGBS005, 20 h
Staphylococcus aureus [6] = assay: Synergistic antibacterial activity against vancomycin-resistant Staphylococcus aureus HIP14300 after 20 hrs in presence of vancomycin by checkerboard microdilution assay; format: functional; details: HIP14300, 20 h
Bacillus anthracis [7] = assay: Antibacterial activity against Bacillus anthracis Ames 35 after 20 hrs by broth microdilution assay; format: functional; details: Ames 35, 20 h
Staphylococcus aureus [8] = assay: Synergistic antibacterial activity against vancomycin-intermediate resistant Staphylococcus aureus AR-217 after 20 hrs in presence of vancomycin by checkerboard microdilution assay; format: functional; details: AR-217, 20 h
Staphylococcus aureus [9] = assay: Antibacterial activity against vancomycin-resistant Staphylococcus aureus HIP14300 after 20 hrs by broth microdilution assay; format: functional; details: HIP14300, 20 h
Bacillus anthracis [10] = assay: Antibacterial activity against Bacillus anthracis Weybridge after 20 hrs by broth microdilution assay; format: functional
Staphylococcus aureus [11] = assay: Antibacterial activity against methicillin-resistant Staphylococcus aureus COL after 20 hrs by broth microdilution assay; format: functional
Burkholderia cepacia = assay: Antibacterial activity against Burkholderia cepacia UCB 717 after 20 hrs by broth microdilution assay; format: functional; details: UCB 717, 20 h; in short: as §2
[12] = test system: Staphylococcus epidermidis; assay: Synergistic antibacterial activity against vancomycin-intermediate resistant Staphylococcus epidermidis NRS53 assessed as fractional inhibitory concentration in presence of vancomycin after 20 hrs by checkerboard microdilution assay; format: functional
Staphylococcus aureus [13] = assay: Synergistic antibacterial activity against methicillin-resistant Staphylococcus aureus COL assessed as fractional inhibitory concentration in presence of vancomycin after 20 hrs by checkerboard microdilution assay; format: functional
Pseudomonas aeruginosa = assay: Antibacterial activity against Pseudomonas aeruginosa ATCC 15442 after 20 hrs by broth microdilution assay; format: functional; details: ATCC 15442, 20 h; in short: as §2
Staphylococcus aureus [14] = assay: Synergistic antibacterial activity against vancomycin-intermediate resistant Staphylococcus aureus AR-217 assessed as fractional inhibitory concentration in presence of vancomycin after 20 hrs by checkerboard microdilution assay; format: functional
Salmonella typhi = assay: Antibacterial activity against Salmonella typhi Ty2 after 20 hrs by Todd Hewitt broth broth microdilution method; format: functional, Salmonella enterica subsp. enterica serovar Typhi str. Ty2; details: Salmonella enterica
[15] = test system: Staphylococcus epidermidis; assay: Antibacterial activity against vancomycin-intermediate resistant Staphylococcus epidermidis NRS53 after 20 hrs by broth microdilution assay; format: functional; details: NRS53, 20 h
Yersinia pestis [16] = assay: Antibacterial activity against Yersinia pestis Kim D2 after 20 hrs by broth microdilution assay; format: functional; details: Kim D2, 20 h
Micrococcus luteus = assay: Antibacterial activity against Micrococcus luteus SK58 after 20 hrs by broth microdilution assay; format: functional; details: SK58, 20 h
Proteus mirabilis = assay: Antibacterial activity against Proteus mirabilis HM-752 after 20 hrs by broth microdilution assay; format: functional; details: HM-752, 20 h; in short: as §2
Enterococcus faecium = assay: Antibacterial activity against vancomycin-resistant Enterococcus faecium ATCC 700221 after 20 hrs by broth microdilution assay; format: functional; details: ATCC 700221, 20 h
In short: (§3)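 Brain heart infusion broth at 37°C; E. faecium under 5% CO2. Cells at 0.5 McFarland are diluted 1:100 and exposed to serial dilutions (DMSO stocks 1 mM or 1 mg/mL; controls in water).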

Bacillus anthracis [17] = assay: Antibacterial activity against Bacillus anthracis Sterne 34F2 after 20 hrs by broth microdilution assay; format: functional; details: Sterne 34F2, 20 h
Staphylococcus aureus [18] = assay: Synergistic antibacterial activity against methicillin-resistant Staphylococcus aureus COL assessed as vancomycin MIC after 20 hrs by checkerboard microdilution assay; format: functional
Staphylococcus aureus [19] = assay: Antibacterial activity against vancomycin-intermediate resistant Staphylococcus aureus AR-217 after 20 hrs by broth microdilution assay; format: functional; details: AR-217, 20 h
[20] = test system: Staphylococcus epidermidis; assay: Synergistic antibacterial activity against vancomycin-intermediate resistant Staphylococcus epidermidis NRS53 after 20 hrs in presence of vancomycin by checkerboard microdilution assay; format: functional; details: NRS53, 20 h
[21] = rat, microsomes
Shigella dysenteriae = assay: Antibacterial activity against Shigella dysenteriae Newcastle 1934 after 20 hrs by broth microdilution assay; format: functional; details: Newcastle 1934, 20 h; in short: as §2
[22] = test system: Yersinia pseudotuberculosis; assay: Antibacterial activity against Yersinia pseudotuberculosis P61 after 20 hrs by broth microdilution assay; format: functional; details: P61, 20 h; in short: as §1
Yersinia pestis [23] = assay: Antibacterial activity against Yersinia pestis Kuma D7 after 20 hrs by broth microdilution assay; format: functional; details: Kuma D7, 20 h
Vibrio cholerae = assay: Antibacterial activity against Vibrio cholerae TS D4 after 20 hrs by Todd Hewitt broth broth microdilution method; format: functional; details: TS D4, 20 h
Staphylococcus aureus [24] = assay: Synergistic antibacterial activity against vancomycin-resistant Staphylococcus aureus HIP14300 assessed as fractional inhibitory concentration in presence of vancomycin after 20 hrs by checkerboard microdilution assay; format: functional
Brucella neotomae = assay: Antibacterial activity against Brucella neotomae 5K33 after 20 hrs by broth microdilution assay; format: functional; details: 5K33, 20 h
HepG2 = assay: Cytotoxicity against human HepG2 cells assessed as reduction in cell viability after 72 hrs by MTT assay; format: cell-based; details: HepG2, 72 h
[25] = Selectivity index, ratio of IC50 for cytotoxicity against human HepG2 cells to MIC for antibacterial activity against vancomycin-intermediate resistant Staphylococcus aureus; format: toxicity, cell-based; details: read-out: Selectivity Index
Listeria monocytogenes = assay: Antibacterial activity against Listeria monocytogenes Gibson after 20 hrs by broth microdilution assay; format: functional; in short: as §3
Acinetobacter baumannii = assay: Antibacterial activity against Acinetobacter baumannii AB5075 after 20 hrs by broth microdilution assay; format: functional; details: AB5075, 20 h
[26] = Selectivity index, ratio of IC50 for cytotoxicity against human HepG2 cells to MIC for antibacterial activity against methicillin-resistant Staphylococcus aureus COL; format: toxicity, cell-based; details: read-out: Selectivity Index
Staphylococcus aureus [27] = assay: Synergistic antibacterial activity against vancomycin-resistant Staphylococcus aureus HIP14300 assessed as vancomycin MIC after 20 hrs by checkerboard microdilution assay; format: functional; details: HIP14300, 20 h

CCCCCCCCSSC(=S)N(CC)CC
MIC (Citrobacter freundii): > 32 µM
selectivity ratio [1]: > 13
MIC [2]: 4 µM (≈ 1.17 µg/mL)
MIC [3]: 2 µg/mL
MIC (Yersinia enterocolitica): > 32 µM
MIC (Burkholderia multivorans): > 32 µM
MIC (Staphylococcus aureus [4]): 0.25 µg/mL
MIC (Klebsiella pneumoniae): > 32 µM
CLH [5]: 22.6 µL/min/mg
MIC (Escherichia coli): > 32 µM
MIC (Streptococcus agalactiae): 32 µM (≈ 9.39 µg/mL)
MIC (Staphylococcus aureus [6]): 1 µg/mL
MIC (Bacillus anthracis [7]): 4 µM (≈ 1.17 µg/mL)
MIC (Staphylococcus aureus [8]): 0.25 µg/mL
MIC (Staphylococcus aureus [9]): 4 µM (≈ 1.17 µg/mL)
MIC (Bacillus anthracis [10]): 2 µM (≈ 0.587 µg/mL)
MIC (Staphylococcus aureus [11]): 4 µM (≈ 1.17 µg/mL)
MIC (Burkholderia cepacia): > 32 µM
FIC [12]: 0.75
FIC (Staphylococcus aureus [13]): 0.75
MIC (Pseudomonas aeruginosa): > 32 µM
FIC (Staphylococcus aureus [14]): 0.56
MIC (Salmonella typhi): > 32 µM
MIC [15]: 2 µg/mL (≈ 6.81 µM)
MIC (Yersinia pestis [16]): 32 µM (≈ 9.39 µg/mL)
MIC (Micrococcus luteus): 16 µM (≈ 4.7 µg/mL)
MIC (Proteus mirabilis): > 32 µM
MIC (Enterococcus faecium): 8 µM (≈ 2.35 µg/mL)
MIC (Bacillus anthracis [17]): 2 µM (≈ 0.587 µg/mL)
MIC (Staphylococcus aureus [18]): 1 µg/mL
MIC (Staphylococcus aureus [19]): 4 µM (≈ 1.17 µg/mL)
MIC [20]: 1 µg/mL
beta t1/2 [21]: 1.02 h
MIC (Shigella dysenteriae): > 32 µM
MIC [22]: > 32 µM
MIC (Yersinia pestis [23]): 32 µM (≈ 9.39 µg/mL)
MIC (Vibrio cholerae): > 32 µM
FIC (Staphylococcus aureus [24]): 0.5
MIC (Brucella neotomae): > 32 µM
IC50 (HepG2): 50 µM
selectivity ratio [25]: > 13
MIC (Listeria monocytogenes): 4 µM (≈ 1.17 µg/mL)
MIC (Acinetobacter baumannii): > 32 µM
selectivity ratio [26]: > 13
MIC (Staphylococcus aureus [27]): 1 µg/mL
